This note sets out measurements from ChEMBL document CHEMBL4513216, “Probing the Open Global Health Chemical Diversity Library for Multistage-Active Starting Points for Next-Generation Antimalarials” (ACS Infect Dis, 2020).

The data set is described as follows: Toxicity liver stage against HepG2, at 10uM. The format is cell-based. More on the design: test concentration 10 uM, cell line HepG2-A16-CD81EGFP. The conditions noted are these: human, HepG2-A16-CD81EGFP cells; read-out: INHIBITION
A digest of the protocol: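 Uninfected HepG2-A16-CD81EGFP cells, 3 × 10^3 per well, 1536-well, plated on prespotted compound at 10 μM final, parasite-free screening media added to match infected plates; puromycin 10 μM positive, DMSO 0.5% negative; run in parallel with 48 h PbLuc assay at 37 °C, 5% CO2; viability by CellTiter-Glo luminescence, normalized to controls.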
On to `CCc1c(C)nc2n(c1=O)CC(C(=O)Nc1nccs1)CS2` (configuration not stated), for which the cytotoxicity at 10 µM came to 1.83%.

Regarding `NC(CC1CCCC1)c1ccc(Oc2ccccc2)cc1` (configuration not stated), the cytotoxicity at 10 µM worked out at 3.72%.

Consider `Cc1cccc(-n2c(C)cc(=O)[nH]c2=O)c1C`, for which the cytotoxicity at 10 µM was -2%. In the case of `CSc1ccc(C(=O)C2CCCN(C(=O)CCn3cnnn3)C2)cc1` (configuration not stated), the cytotoxicity at 10 µM worked out at 6.03%. Regarding `Cc1cccc(C(=O)N2C[C@@H](OCc3ccncc3)[C@@H]3OCCC[C@@H]32)n1`, the cytotoxicity at 10 µM is -5.06%.

In the case of `CCOc1ccc(-n2nc(C)c(CC(C)=O)c2C)cc1C(N)=O`, the cytotoxicity at 10 µM worked out at 7.09%. Regarding `CCOCc1nc2c(c(NC(CC)c3cccnc3)n1)CCNCC2` (configuration not stated), the cytotoxicity at 10 µM was -4.28%. Take `CN(C)CC1CN(Cc2nnc(-c3ccccc3Cl)o2)CCO1` (configuration not stated): the cytotoxicity at 10 µM amounted to 1.56%.

Take `Cc1ncc2c(n1)C1(CCN(C(=O)C(C)C)CC1)OCC2`: the cytotoxicity at 10 µM was determined as 5.49%. For `CCN1CCC(NC(=O)Cc2csc(C(C)(C)C)n2)CC1`, the cytotoxicity at 10 µM was -16.3%. As for `O=C(c1ccoc1)N1C[C@@H]2[C@@H](C1)OCC(=O)N2Cc1cccnc1`, the cytotoxicity at 10 µM was found to be 3.33%. `COC1CN(CCO)S(=O)(=O)c2ccccc21` (configuration not stated): the cytotoxicity at 10 µM was found to be 3.54%. As to `CC(=O)N1CCN(Cc2nnc(C(C)(C)C)o2)CC1`, the cytotoxicity at 10 µM was -0.549%.

As for `CCCC(=O)N(CCCN1CCOCC1)c1nc2c(C)c(C)ccc2s1`, the cytotoxicity at 10 µM is -12.6%.

Regarding `CN(C)C(=O)CC1CC2(CCN(Cc3ccsc3)CC2)c2ccccc21` (configuration not stated), the cytotoxicity at 10 µM stood at 1.13%.

As for `Clc1ccccc1-c1nnc(CSCCN2CCOCC2)o1`, the cytotoxicity at 10 µM amounted to 0.728%. With `CC1CN(CC(=O)NCc2ccc(F)cc2)CCN1c1nccs1` (configuration not stated), the cytotoxicity at 10 µM is -1.22%. For the molecule `CN(Cc1ccsc1)C(=O)CS(=O)(=O)Cc1ccc(Cl)c(Cl)c1`, the cytotoxicity at 10 µM was -0.987%. Take `Cc1cccc(C(C(=O)N(C)Cc2ccon2)N(C)C)c1` (configuration not stated): the cytotoxicity at 10 µM stood at 5.4%. For `Cn1cc(C[C@H]2[C@H](N3CCOCC3)CCN2C(=O)c2ccco2)cn1`, the cytotoxicity at 10 µM turned out to be 2.44%. As to `Cc1ccc(-c2nc(CN3CCn4c(nnc4C4CC4)C3)co2)cc1`, the cytotoxicity at 10 µM turned out to be 5.17%.

Turning to `Cc1[nH]ccc1C(=O)N[C@H]1CN(S(C)(=O)=O)C[C@@H]1C1CC1`, the cytotoxicity at 10 µM worked out at 3.28%. `CCN(c1ccc(C(=O)NCCCN2CCCCC2)cc1)S(=O)(=O)CC`: the cytotoxicity at 10 µM was found to be 7.91%. `CCOc1cc(F)ccc1NC(=O)N(C(C)CS(C)(=O)=O)C1CC1` (configuration not stated): the cytotoxicity at 10 µM turned out to be 4.11%. As for `Cn1c(Cn2ccnc2)nnc1C1CCN(C(=O)c2ccoc2)CC1`, the cytotoxicity at 10 µM is -120%.

Turning to `O=C(c1ccc[nH]1)N1CCn2cc(CN3CCCC3)nc2C1`, the cytotoxicity at 10 µM worked out at 3.09%. `CC(C)n1cnnc1Cn1ccc2ncccc2c1=O`: the cytotoxicity at 10 µM worked out at 0.86%. As for `Cc1cccc(C)c1CCNC(=O)N1CCCC2(C1)OCCO2`, the cytotoxicity at 10 µM is -3.47%.

As to `O=C(CCC1CCCC1)N1C[C@@H]2CC[C@H]1CN(Cc1ccncc1)C2`, the cytotoxicity at 10 µM was -3.76%.

Take `COc1ccc(CN(C)[C@@H]2CN(C(=O)c3cnn(C)c3)C[C@H]2O)cc1`: the cytotoxicity at 10 µM is -21.9%. Turning to `CNc1cc(C(=O)N2CCOC(C(=O)NC3CCCC3)C2)ccn1` (configuration not stated), the cytotoxicity at 10 µM came to 8.16%. For `Cc1ccc(C(=O)NCCCn2cncn2)c(=O)[nH]1` the value was -14.4%; for `CCn1cnnc1CN(C)c1nccc(C2CCCC2)n1`, 0.998%; for `COCCNC(=O)c1ccc(NCc2csc(C)n2)cc1Cl`, 6.81%. `Cc1ccc(Oc2ncccc2CNC(=O)NC2CCCCC2)cn1`: the cytotoxicity at 10 µM is -3.01%. As for `CC(C)c1nc(CC(=O)N2CCCC(n3cncn3)C2)cs1` (configuration not stated), the cytotoxicity at 10 µM was -8.24%. For the molecule `Cc1nn(C)c2nc(N(Cc3ccncc3)CC3CCCO3)sc12` (configuration not stated), the cytotoxicity at 10 µM stood at 9.42%. As to `CC(C)C(=O)N1CCN(Cc2cc(-c3ccncc3)nn2C)CC1`, the cytotoxicity at 10 µM stood at 0.59%.

With `CN(C)CCCNC(=O)c1ccc(N(C)S(C)(=O)=O)cc1Cl`, the cytotoxicity at 10 µM was -6.3%. Regarding `NC(=O)NC(=O)CNC1(c2ccc(Cl)cc2)CCCC1`, the cytotoxicity at 10 µM was 15.7%. Regarding `COc1cc(C(=O)N(C)Cc2nccn2CC(F)(F)F)ccc1C`, the cytotoxicity at 10 µM was -4.24%.

Regarding `Cc1ccsc1C(=O)Nc1cc(Br)c(=O)n(C)c1`, the cytotoxicity at 10 µM was -15.1%. Regarding `COc1cc(C(=O)N2CCCC2c2noc(C(C)C)n2)on1` (configuration not stated), the cytotoxicity at 10 µM is -12.4%. On to `COCc1cccc(NS(=O)(=O)c2cc(C(=O)O)cs2)c1`, for which the cytotoxicity at 10 µM is -4.69%. With `Cn1c(CN2CCC(O)CC2)nnc1C1CCCN(c2ccncc2)C1` (configuration not stated), the cytotoxicity at 10 µM came out at 9.29%. For `Cn1cc(I)c(C(=O)NC2CCCCC2)n1`, the cytotoxicity at 10 µM amounted to 18.1%. With `Cc1ccc(C(=O)N2CCC(n3cc(CN)nn3)CC2)cc1F`, the cytotoxicity at 10 µM was -3.54%. Consider `O=C(NCC(O)COc1ccccc1)C1(c2ccc(F)cc2)CC1` (configuration not stated), for which the cytotoxicity at 10 µM was 1.3%. For `CC(NC(=O)Nc1nccs1)c1ccncc1` (configuration not stated) the value was -9.98%; for `COc1ccc(-c2nc(CNC(C)Cn3cccn3)cs2)cc1` (configuration not stated), 4.27%; for `Cc1nn(C)c2c(NCc3ccccn3)ncnc12`, -5.2%.

As to `O=C(Nc1ccccc1)C1=NOC2(CCCN(C(=O)C3CCCC3)C2)C1` (configuration not stated), the cytotoxicity at 10 µM was found to be 4.88%. For `CCN(CC)C(=O)Cn1cc(-c2nc(C(C)C)no2)nn1` the value was 2.28%; for `CS(=O)(=O)c1ccc(CNC(=O)NCC2CCOC2)cc1` (configuration not stated), -9.22%; for `CCC(=O)N1CCN(C(=O)Nc2ccc(Cl)cc2)[C@H]2CS(=O)(=O)C[C@H]21`, -43.9%. For the molecule `CC(=O)N1CCCN(C(=O)NCc2ccc(Cl)s2)CC1`, the cytotoxicity at 10 µM was -4.02%. As to `CC(C)Oc1ccccc1C1CC(=O)Nc2nc(N3CCOCC3)sc21` (configuration not stated), the cytotoxicity at 10 µM is 14.3%. With `N#Cc1ccc(CNC(=O)NCCC(=O)NC2CCCC2)c(F)c1`, the cytotoxicity at 10 µM is 3.79%. For `CC(=O)Nc1nc(C(=O)N2CCCC2c2ccc(Br)cc2)cs1` (configuration not stated), the cytotoxicity at 10 µM was -18.4%. In the case of `CC(=O)N1CCCC(C(=O)N2CCN(c3cnn(C)c(=O)c3)CC2)C1` (configuration not stated), the cytotoxicity at 10 µM worked out at 0.761%. For `COc1ccc(C)cc1CSCCn1nc2ccccn2c1=O` the value was 1.03%; for `Cc1ncncc1C(=O)N1CCCC1c1c(C)nn(C)c1Cl` (configuration not stated), -12.2%; for `COc1ncccc1NC(=O)N1CCCC1c1cc(C)no1` (configuration not stated), -9.66%. With `Cc1cccc(C(=O)NCc2ccnc(N(C)C)c2)n1`, the cytotoxicity at 10 µM came out at 3.22%. Consider `c1csc(CN2CCO[C@@H]3CN(C4CCOCC4)C[C@@H]3C2)c1`, for which the cytotoxicity at 10 µM was -157%. For `Cc1nc2ccccc2nc1CN(C)CC1CCCN1c1cccnn1` (configuration not stated) the value was 7.17%; for `O=C(CC1CCCC1)N1CCC(c2nnc(-c3ccccn3)o2)CC1`, -3.32%. For `Cc1cccc(OC2CCN(C(=O)CNC(=O)N(C)C)CC2)c1`, the cytotoxicity at 10 µM is -0.951%. Turning to `CCc1nnc2n1CCN(C(=O)c1cnc(C3CC3)s1)C2`, the cytotoxicity at 10 µM came out at 9.21%. On to `COc1cccc(CC(=O)N2CCC3(CC2)OCCCC3O)c1OC` (configuration not stated), for which the cytotoxicity at 10 µM is -5.7%.

Turning to `Cc1cccc(C(=O)N2CCn3cnc(COCC4CC4)c3C2)c1`, the cytotoxicity at 10 µM was determined as 14%. For `O=C(c1ccco1)N1CCCC1C1CCN(Cc2ccccc2)CC1` (configuration not stated) the value was 0.821%; for `CC1COCCN1Cc1nc(-c2ccsc2)no1` (configuration not stated), -17.8%; for `Cc1nc(C)c(S(=O)(=O)NC(=O)c2sccc2C)s1`, 0.25%. As to `CC(NCCn1cccn1)c1cc(F)ccc1F` (configuration not stated), the cytotoxicity at 10 µM was found to be 6.33%. Take `O=C(CN1CCCCC1Cn1cccn1)NC1CCN(C2CC2)CC1` (configuration not stated): the cytotoxicity at 10 µM was -4.43%.

On to `CC(O)CN1CCN(C(=O)c2ccc(N(C)C)nn2)CC1` (configuration not stated), for which the cytotoxicity at 10 µM is -13.4%. For `O=C(Cc1csc(-c2ccccc2F)n1)NCc1ccc(C(=O)O)cc1` the value was -3.85%. Turning to `Cc1nc(C)n(CC(=O)N2CCc3ncc(Cl)cc3C2)n1`, the cytotoxicity at 10 µM was -18.8%.

Regarding `CC(C)(C)CN(CCO)C(=O)Nc1cccc(N2CCNC2=O)c1`, the cytotoxicity at 10 µM is -17.2%. `CCC(C(=O)NCC1CCN(c2ccncc2)CC1)N(C)C` (configuration not stated): the cytotoxicity at 10 µM was found to be 15%. As to `CC(=O)N(C)Cc1cccc(NC(=O)N(C)Cc2nccs2)c1`, the cytotoxicity at 10 µM is -6.77%. `CCc1c(-c2ccccc2)nc2c(c(C)c(C)n2CCN(C)C)c1N`: the cytotoxicity at 10 µM stood at 17.7%. With `CNC(=O)CCC(=O)N1CCOC(c2ccc3cc(OC)ccc3c2)C1` (configuration not stated), the cytotoxicity at 10 µM was 3.85%. For the molecule `Cc1ccc(CC(=O)N2C[C@@H](CN(C)C)[C@@H](CO)C2)cc1C`, the cytotoxicity at 10 µM is -14%. Turning to `CCC(=O)N1CCC2(COCc3c(C)nc(NCc4ccco4)nc32)C1` (configuration not stated), the cytotoxicity at 10 µM was 1.75%. As to `O=C1NC(c2ccccc2)=N[C@@]12CC[C@@H]1CN(Cc3ccoc3)C[C@@H]12`, the cytotoxicity at 10 µM worked out at 5.22%. As to `O=C(c1cccc2c1OCCO2)N1CCCC1c1noc(C2CC2)n1` (configuration not stated), the cytotoxicity at 10 µM was -14.5%. Turning to `Cn1nccc1C(=O)N1CCCC1c1[nH]ncc1C(N)=O` (configuration not stated), the cytotoxicity at 10 µM was -15.2%. For `COCCNC(=O)NCCS(=O)(=O)N1CCN(c2cccc(C)c2)CC1` the value was 4.31%; for `O=C(NC1CCc2c(ccc(=O)n2CC2CC2)C1)c1cscn1` (configuration not stated), -104%; for `COc1ccc(NC(=O)c2cccc(OC)c2OC)cc1`, 18.5%. For the molecule `N#Cc1cnc2c(F)cc(F)cc2c1NC1CCN(CC(N)=O)CC1`, the cytotoxicity at 10 µM was -2.89%.

As for `CC(C)CCNC(=O)c1ccc(-c2ccco2)[nH]c1=O`, the cytotoxicity at 10 µM was -9.62%.

In the case of `CCc1ncc(C(=O)N2CCCC2Cn2cccn2)s1` (configuration not stated), the cytotoxicity at 10 µM is -9.67%. For the molecule `O=C(NCCCn1cncn1)NCC(c1ccccc1)N1CCCC1` (configuration not stated), the cytotoxicity at 10 µM was -3.99%. As to `CCc1cc(C(=O)NCC2CCN(Cc3cccc(C)n3)C2)on1` (configuration not stated), the cytotoxicity at 10 µM was 7.69%.
